Source: PubChem BioAssay (Johns Hopkins Ion Channel Center)
KCNK9 block – inhibitors of human KCNK9 two-pore domain potassium channel. Q9NPC2. AID 488922. B-score at 10 µM. 310,000 tested, 1.2% active. HEK293 KCNK9, FluxOR thallium flux fluorescence; active compounds read low;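 active = ratio B-score over 3 SD below the library mean, with starting fluorescence within 5 SD of its mean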;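 note: negative B-score means less thallium flux so channel inhibition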
KCNK3 inh – human KCNK3 channel inhibition, primary screen; 340,000 tested, 0.84% active; CHO-KCNK3 thallium flux, FluxOR fluorescence; active compounds read low; B-score at 10 µM; O14649;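 active = B-score under library mean minus 4 SD, starting fluorescence ratio at most library mean plus 5 SD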;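 note: more negative B-score means stronger inhibition of thallium flux through KCNK3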
hERG rescue – compounds protecting human hERG from proarrhythmic drug block; Q12809; CHO-hERG, FluxOR thallium flux, dofetilide IC70 present; activation (rescue from dofetilide block), less the hit threshold, % at 10 µM; 310,000 tested, 0.51% active; AID 1511;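 active = activation above the mean of controls blocked by dofetilide plus 5 SD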;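 note: thallium influx through hERG after potassium depolarization seen as dye fluorescence rise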
KCNQ1 inh – human KCNQ1 channel inhibition. CHO-K1 KCNQ1, FluxOR thallium flux fluorescence; active compounds read high. B-score at 10 µM. 310,000 tested, 1.3% active. AID 2642;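 active = compounds whose thallium flux B-score, printed positive for inhibition, exceeds three library SD while starting fluorescence stays within three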;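 note: channel opened by potassium depolarization with thallium stimulus after 20 min compound exposure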
KCNQ1 act – potentiators or activators of human KCNQ1 potassium channel | P51787 | CHO-K1 KCNQ1, thallium flux FluxOR fluorescence; active compounds read high | B-score at 10 µM | 310,000 tested, 0.35% active | AID 2648;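 active = fluorescence ratio B-score, a plate-corrected score, at least three library SD, with initial intensity B-score within 5 SD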
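assay system = KCNQ1-transfected CHO-K1 cells | medium = assay buffer with matched DMSO | probe or stimulus = depolarizing K+/Tl+ stimulus, K2SO4 and Tl2SO4 each 12.5 mM in 5x stock | dosing = single dose | incubation = dye 90 min, compound 20 min, room temperature | detection = kinetic FluxOR fluorescence, 10 s baseline plus 110 s post-stimulus | evaluation = ratio B score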
Kir21 inh – Kir2.1 (mouse) channel inhibition; HEK293-Kir2.1, FluxOR thallium flux fluorescence; active compounds read low; 310,000 tested, 0.85% active; P35561; B-score at 10 µM;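 active = fluorescence ratio B-score at or below minus 3 SD of library scores, with starting-brightness B-score within 2 SD, cut at about -4.2 in these data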;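 note: channel flux triggered by added potassium and thallium sulfate stimulus; B-score of peak minus minimum fluorescence over baseline after thallium stimulus; more negative B-score means stronger Kir2.1 block with less thallium influx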
Active calls of the source: *; i = inactive; x = not tested or not shown. An excerpt weighted towards active compounds, which were near 3.7% of everything screened.

SMILES	KCNK9 block	KCNK3 inh	hERG rescue	KCNQ1 inh	KCNQ1 act	Kir21 inh
CC(Oc1cccc(Cl)c1)C(=O)Nc1cc(S(=O)(=O)N2CCOCC2)ccc1N1CCCCC1 (configuration not stated)	i	i	-15	7*	i	2.4
Cc1ccc(C(C[N+](=O)[O-])n2nc(C)cc2C)cc1 (configuration not stated)	i	i	-7	i	i	-8*
O=C(N/N=C/c1coc2ccccc2c1=O)c1cccc([N+](=O)[O-])c1	i	i	-8	7*	i	-1.2
CCCCCCOc1ccc(N2C(=O)CC(N(CCc3ccc(S(N)(=O)=O)cc3)C(C)=O)C2=O)cc1 (configuration not stated)	i	i	-10	i	i	-0.85
CCCc1nc2ccc(NC(=O)c3cccs3)cc2c(=O)n1Cc1ccccc1Cl	-6.8*	i	-6	i	i	-1.1
CCOC(=O)c1cnc2oc3ccccc3n2c1=O	i	i	-2	i	i	-0.35
O=C1OCCC1Sc1nc2ccccc2c(=O)n1Cc1ccc(F)cc1 (configuration not stated)	i	i	9.9*	i	11*	0.55
O=[N+]([O-])c1ccc2nc(-c3ccc(Cl)cc3)[nH]c2c1	i	i	-8	6*	i	-1.4
Cc1ccc(NC(=S)NCC2CCN(C(C)c3ccccc3)C2)cc1 (configuration not stated)	i	i	-10	i	i	-0.39
COc1ccc(-c2[nH]ncc2CN(CCO)CC23CC4CC(CC(C4)C2)C3)c(OC)c1	i	i	-16	i	i	-5.6*
O=C(/C=C/c1ccc(Br)cc1)N1CCN(c2cccc(C(F)(F)F)c2)CC1	i	i	-13	7*	i	1.3
CCOC(=O)c1c(C)c(C(=O)NCCN2CCOCC2)c(C)n1CC	i	i	-10	i	i	-1.7
Cc1ccc(N2CCN(C(=O)Nc3cccc([N+](=O)[O-])c3)CC2C)cc1 (configuration not stated)	i	i	-18	6*	i	0.01
CC(C)c1ccc(OCC(=O)NNC(=S)NC(=O)c2ccco2)c(Br)c1	i	i	-13	i	47*	0.25
O=C(Nc1ccc(SC(F)F)cc1)c1ccc2nccnc2c1	i	i	-9	i	i	-0.62
O=C(Cc1ccccc1)N/N=C/c1ccc2cccc(O)c2n1	i	i	9.4*	i	i	0.02
O=C(Cn1[nH]c(=O)c2ccccc2c1=O)Nc1ccc(-c2nnc3n2CCCCC3)cc1	i	i	-2	i	i	1.2
Cc1cc(C)n(-c2ccc(C(=O)NCc3ccc(F)cc3)cc2)n1	i	i	-12	i	i	-9.9*
Cc1ccc(C(=O)OCC(=O)N(C)c2ccccc2)cc1C	i	i	-4	i	11*	0.2
CCN1CCc2c(sc(NC(=O)c3ccc(S(=O)(=O)N(C)c4ccccc4)cc3)c2C(=O)NC)C1	i	i	-22	21*	i	-3.3
COc1ccc(/C=C/c2cc(C(F)(F)F)on2)cc1	i	i	-7	i	i	-0.1
Cc1ccc(-c2csc(NC(=O)Cc3ccc(F)cc3)n2)o1	i	i	-14	i	14*	0.13
Cc1ccc(S(=O)(=O)N2CCN(c3ncnc4sccc34)CC2)cc1C	x	i	x	x	x	x
CC(C)(C)c1ccc(C(=O)Nc2ccc(Oc3cccnc3)nc2)cc1	i	i	-6	i	i	-1.1
Cc1ccc([C@H]2C(C(=O)O)=CC[C@@H](c3ccc(Cl)c(Cl)c3)N2S(=O)(=O)c2ccc(C)cc2)cc1	x	i	x	x	x	x
Cc1ccc(-c2cc(-c3ccc(F)cc3)n[nH]2)c(O)c1	i	i	-3	6*	i	-0.87
O=C(O)CCCC(=O)OCc1c(-c2ccccc2)ncc2ccccc12	x	i	x	x	x	x
CNC(=O)c1[nH]cnc1C(=O)Nc1cccc(OC)c1	i	i	-12	i	i	-4.5*
CCN(CC)S(=O)(=O)c1ccc2[nH]c(=O)cc(C(=O)Nc3cccc(C(C)=O)c3)c2c1	i	i	22*	i	i	-0.05
CCOc1ccc(/C=N/Nc2nc(C)cs2)c(O)c1	i	i	-11	i	i	-0.77
